From ChEMBL document CHEMBL1649261, “Pharmacodynamic profile of tigecycline against methicillin-resistant Staphylococcus aureus in an experimental pneumonia model” (Antimicrob Agents Chemother, 2009) come the findings set out here.

Each structure is given as a SMILES string. In brackets after ≈: the same amount, converted by molar mass.

Data set [1] is described as follows: AUC (0 to 8 hrs) in Staphylococcus aureus-infected BALB/c mouse epithelial lining fluid at 25 mg/kg, sc administered as single dose. The data set is classed as ADME, organism-based. Also on record: time < 8 hr, dose 25 mg/kg, route subcutaneous. The method in brief: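 Infected neutropenic BALB/c mice received a single sc dose in saline. Normal-saline bronchoalveolar lavage was done at 0.25, 1, 4 and 8 h, six mice per time. HPLC drug levels in lavage were converted to epithelial lining fluid concentrations with the serum/BAL urea ratio. AUC0-8 was calculated by the trapezoidal rule, and ELF drug was taken as free drug.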

Data set [2] can be described thus: Protein binding in Staphylococcus aureus-infected BALB/c mouse serum at 12.5 mg/kg, sc administered as single dose. The data set is classed as ADME, organism-based. On the set-up: dose 12.5 mg/kg, route subcutaneous. As to conditions: read-out: PB (converted). The method in brief: (§1)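 Ultrafiltration was run in triplicate with 30,000-MW cutoff devices. Drug was diluted into fresh mouse serum to final 1.5, 3, 6 and 15 μg/ml, held at 37°C for 10 min with shaking, and centrifuged at 1,000 × g for 45 min at 10°C. Binding was calculated as (S − SUF)/S × 100 for each concentration, each matched to a dose by its peak serum level.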

Data set [3] can be described thus: AUC (0 to 24 hrs) in BALB/c mouse infected with Staphylococcus aureus at 12.5 mg/kg, sc administered as single dose. The data set is classed as ADME, organism-based. Also on record: time < 24 hr, dose 12.5 mg/kg, route subcutaneous. Particulars: plasma. Put shortly:
(§2)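 Neutropenic BALB/c mice (cyclophosphamide ip 250 and 100 mg/kg, days −4 and −1) with S. aureus pneumonia from oral instillation of 0.05 ml of a 3% mucin suspension received a single 0.2-ml sc dose in normal saline. Serum was taken at 0.25, 0.5, 1, 1.5, 2, 4, 6 and 8 h, six mice per time point. Drug was measured by validated HPLC.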

Data set [4] in a line: Ratio of fAUC to MIC in hospital-acquired methicillin-resistant Staphylococcus aureus 56-infected BALB/c mouse at […] maximal effective concentration. The data set is classed as functional. The method in brief:
(§3)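 Neutropenic BALB/c mice (cyclophosphamide 250 and 100 mg/kg i.p., 4 and 1 days before infection) were infected by oral inhalation of 0.05 ml inoculum in 3% mucin under isoflurane. Subcutaneous tigecycline (1.56–150 mg/kg/day, single or 2–3 divided doses, saline vehicle) was started 6 h post-infection. At 24 h lungs were homogenized and plated; change in log10 CFU was taken versus 0-h controls.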

A short description of data set [5]: Ratio of fAUC to MIC in methicillin-susceptible Staphylococcus aureus ATCC 29213-infected BALB/c mouse at 80% maximal effective concentration. In kind it is functional. Put shortly:
(§4)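 Mice were neutropenic and infected by lung instillation with ATCC 29213, with the MIC set by CLSI broth microdilution in triplicate. Sc treatment started 6 h post-inoculation at 1.56–150 mg/kg/day, given as one, two or three doses. Lung CFU at 24 h were compared with 0-h controls. Change in log10 CFU was fitted against protein-binding-corrected fAUC/MIC with a sigmoid Emax model.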

A short description of data set [6]: AUC (0 to 24 hrs) in BALB/c mouse infected with Staphylococcus aureus at 25 mg/kg, sc administered as single dose. The data set is classed as ADME, organism-based. Also on record: time < 24 hr, dose 25 mg/kg, route subcutaneous. Particulars: plasma. The method in brief: as §2
A short description of data set [7]: Half life in BALB/c mouse infected with Staphylococcus aureus at 25 mg/kg, sc administered as single dose. The data set is classed as ADME, organism-based. As to conditions: in vivo. Also on record: dose 25 mg/kg, route subcutaneous. Put shortly:
as §2

Data set [8] in a line: Cmax in BALB/c mouse infected with Staphylococcus aureus at 50 mg/kg, sc administered as single dose. Particulars: in vivo. On the set-up: dose 50 mg/kg, route subcutaneous. In kind it is ADME, organism-based. Put shortly:
as §2

The nature of data set [9]: Ratio of fAUC to MIC in community-acquired methicillin-resistant Staphylococcus aureus 156-infected BALB/c mouse at 80% maximal effective concentration. The data set is classed as functional. The method in brief: as §3
A further data set has as its system Staphylococcus aureus. The data set is described as follows: Antibacterial activity against community-acquired methicillin-resistant Staphylococcus aureus 156 by microdilution method. The data set is classed as functional. The method in brief:
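Tigecycline MIC measured in triplicate by broth microdilution following CLSI guidelines. Isolates were stored at −80°C in skim milk and subcultured twice on blood agar before testing.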

Data set [10] in a line: AUC (0 to 24 hrs) in BALB/c mouse infected with Staphylococcus aureus at 50 mg/kg, sc administered as single dose. Also on record: time < 24 hr, dose 50 mg/kg, route subcutaneous. As to conditions: plasma. In kind it is ADME, organism-based. Put shortly:
as §2

Data set [11] can be described thus: Ratio of fAUC to MIC in community-acquired methicillin-resistant Staphylococcus aureus 147-infected BALB/c mouse at […] maximal effective concentration. In kind it is functional. The method in brief:
as §3

A further data set deals with Mus musculus. The data set is described as follows: Volume of distribution in BALB/c mouse infected with Staphylococcus aureus at 25 mg/kg, sc administered as single dose. In kind it is ADME, organism-based. Also on record: dose 25 mg/kg, route subcutaneous. As to conditions: in vivo. The method in brief: as §2
Data set [12] can be described thus: Protein binding in Staphylococcus aureus-infected BALB/c mouse serum at 25 mg/kg, sc administered as single dose. The data set is classed as ADME, organism-based. On the set-up: dose 25 mg/kg, route subcutaneous. As to conditions: read-out: PB (converted). Put shortly: as §1
Data set [13] in a line: Ratio of fAUC (0 to 8 hrs) in epithelial lining fluid to plasma of Staphylococcus aureus-infected BALB/c mouse at 25 mg/kg, sc administered as single dose. In kind it is ADME, organism-based. Also on record: dose 25 mg/kg, route subcutaneous. Put shortly:
(§5)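 Neutropenic BALB/c mice (cyclophosphamide ip 250 and 100 mg/kg, 4 d and 1 d pre-inoculation) infected orally with S. aureus in 3% mucin. Single 0.2-ml sc dose in normal saline; six mice per time point. Serum sampled 0.25–8 h, BAL at 0.25, 1, 4, 8 h; HPLC; ELF by urea correction. Trapezoidal AUC0-8; serum corrected for ultrafiltration protein binding, BAL drug assumed free.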

The nature of data set [14]: Ratio of fAUC to MIC in hospital-acquired methicillin-resistant Staphylococcus aureus 152-infected BALB/c mouse at bacteriostatic concentration. The data set is classed as functional. The method in brief:
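Neutropenic BALB/c mice (cyclophosphamide ip 250 and 100 mg/kg, 4 days and 1 day pre-inoculation), isoflurane-anaesthetised, inoculated via the mouth with 0.05 ml of 3.0 × 10^8 CFU/ml in 3% mucin. SC tigecycline in saline, 1.56–150 mg/kg/day single or 2–3 divided doses from 6 h. Whole-lung CFU at 24 h versus 0-h controls; sigmoid Emax fit of Δlog10 CFU against fAUC/MIC gives stasis value.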

Data set [15] in a line: Ratio of fAUC to MIC in hospital-acquired methicillin-resistant Staphylococcus aureus 152-infected BALB/c mouse at […] maximal effective concentration. The data set is classed as functional. Put shortly:
as §3

The nature of data set [16]: Protein binding in Staphylococcus aureus-infected BALB/c mouse serum at 6.25 mg/kg, sc administered as single dose. Also on record: dose 6.25 mg/kg, route subcutaneous. As to conditions: read-out: PB (converted). The data set is classed as ADME, organism-based. The method in brief:
as §1

A short description of data set [17]: Half life in BALB/c mouse infected with Staphylococcus aureus at 50 mg/kg, sc administered as single dose. The data set is classed as ADME, organism-based. Also on record: dose 50 mg/kg, route subcutaneous. Particulars: in vivo. The method in brief:
as §2

A short description of data set [18]: Ratio of fAUC to MIC in community-acquired methicillin-resistant Staphylococcus aureus 147-infected BALB/c mouse at 80% maximal effective concentration. In kind it is functional. The method in brief:
as §3

Data set [19] in a line: Cmax in BALB/c mouse infected with Staphylococcus aureus at 25 mg/kg, sc administered as single dose. The data set is classed as ADME, organism-based. As to conditions: in vivo. Also on record: dose 25 mg/kg, route subcutaneous. Put shortly:
as §2

Data set [20] can be described thus: Ratio of fAUC to MIC in methicillin-susceptible Staphylococcus aureus ATCC 29213-infected BALB/c mouse at […] maximal effective concentration. In kind it is functional. The method in brief: as §4
Data set [21] in a line: Cmax in BALB/c mouse infected with Staphylococcus aureus at 12.5 mg/kg, sc administered as single dose. The data set is classed as ADME, organism-based. Also on record: dose 12.5 mg/kg, route subcutaneous. As to conditions: in vivo. Put shortly: as §2
Data set [22] can be described thus: Ratio of fAUC (0 to 8 hrs) in epithelial lining fluid to plasma of Staphylococcus aureus-infected BALB/c mouse at 12.5 mg/kg, sc administered as single dose. On the set-up: dose 12.5 mg/kg, route subcutaneous. In kind it is ADME, organism-based. The method in brief:
as §5

As a reminder, the AUC(0-t) is the area under the concentration-time curve up to a stated or last time point. A high value points to high exposure. For orientation: half-life means how long it takes for the measured level to halve. Usually Cmax stands for the peak of the concentration-time curve. The term MIC denotes the lowest concentration that inhibits growth of the organism. Consider `CN(C)c1cc(NC(=O)CNC(C)(C)C)c(O)c2c1C[C@H]1C[C@H]3[C@H](N(C)C)C(O)=C(C(N)=O)C(=O)[C@@]3(O)C(O)=C1C2=O` [TIGECYCLINE], for which the exposure AUC(0-t) at 8 h in [1] turned out to be 20400 ng·h/mL. Moreover, the fraction unbound in [2] was 0.128; in data set [12], 0.063; in data set [16] it was 0.15. The AUC(0-t) at 24 h in data set [3] was 16500 ng·h/mL; in data set [6], 37500 ng·h/mL; in [10], 72500 ng·h/mL. The fAUC/MIC was determined as 0.38 in data set [4]; 2.68 in [5]; 5.22 in data set [9]; 0.69 in data set [11]; 1.51 in [14]; 1.43 in [15]. Moreover, the fAUC/MIC in data set [18] turned out to be 3.12; in data set [20], 2.33. Also, the half-life in data set [7] was 12.4 h; in data set [17], 11.5 h. Moreover, the Cmax in data set [8] worked out at 15800 ng/mL; in data set [19] it was 5990 ng/mL; in data set [21], 3090 ng/mL. This compound displayed an MIC in the data set on Staphylococcus aureus of 0.125 µg/mL (≈ 0.213 µM). This compound also came in with a Vd with Mus musculus of 2.77 L/kg. Besides, the Kp uu in data set [13] was determined as 15.1; in data set [22], 7.02.
